# Activity calls are given as the source filed them. The calls are words filed in the database; no cut-off is given here.
# System: Leishmania donovani
# Assay: Antileishmanial activity against Leishmania donovani promastigotes after 48 hrs by alamar blue assay
# Assay type: functional, organism-based
# In short: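 L. donovani promastigotes grown in RPMI 1640 with 10% fetal calf serum at 26 °C. A 3-day-old culture was diluted to 5 × 10⁵ promastigotes/mL. Drug dilutions were made directly in the cell suspension and incubated 48 h at 26 °C.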
Structure (SMILES),IC50 [µM],IC90 [µM],Activity
O=C(N/N=C/c1ccc([N+](=O)[O-])s1)c1cccc(Cl)c1,2.74,6.78,–
O=C(N/N=C/c1ccc([N+](=O)[O-])s1)c1cccc(O)c1,2.75,7.55,–
O=C(N/N=C/c1ccc([N+](=O)[O-])s1)c1ccc(C(F)(F)F)cc1,0.82,1.89,–
Cc1ccc(C(=O)N/N=C/c2ccc([N+](=O)[O-])o2)cc1N,0.62,2.88,–
O=C(N/N=C/c1ccc([N+](=O)[O-])o1)c1cccc([N+](=O)[O-])c1,9.86,26,–
COc1cccc(C(=O)N/N=C/c2ccc([N+](=O)[O-])o2)c1,10.4,26.6,–
COc1cc(C(=O)N/N=C/c2ccc([N+](=O)[O-])o2)ccc1[N+](=O)[O-],7.39,20.2,–
COc1ccc(C(=O)N/N=C/c2ccc([N+](=O)[O-])o2)cc1N,16.4,131,–
Cc1ccc(C(=O)N/N=C/c2ccc([N+](=O)[O-])s2)cc1N,2.24,4.7,–
COc1cc(C(=O)N/N=C/c2ccc([N+](=O)[O-])s2)ccc1[N+](=O)[O-],2,3.91,–
COc1ccc(C(=O)N/N=C/c2ccc([N+](=O)[O-])o2)cc1,8.99,25.9,–
O=C(N/N=C/c1ccc([N+](=O)[O-])s1)c1ccc(O)cc1,0.89,4.46,–
Cc1ccc(C(=O)N/N=C/c2ccc([N+](=O)[O-])s2)cc1O,2.3,4.59,–
O=C(N/N=C/c1ccc([N+](=O)[O-])o1)c1ccc(Cl)cc1,7.83,23.8,–
O=C(N/N=C/c1ccc([N+](=O)[O-])o1)c1ccc([N+](=O)[O-])c(O)c1,9.9,48.9,–
O=C(N/N=C/c1ccc([N+](=O)[O-])o1)c1ccc(Cl)c(Cl)c1,1.68,26.9,–
O=C(N/N=C/c1ccc([N+](=O)[O-])o1)c1cccc(C(F)(F)F)c1,10.4,24.1,–
COc1ccc(C(=O)N/N=C/c2ccc([N+](=O)[O-])s2)cc1,7.21,26.2,–
CN(C)c1ccc(C(=O)N/N=C/c2ccc([N+](=O)[O-])o2)cc1,–,–,inactive
Cc1cccc(C(=O)N/N=C/c2ccc([N+](=O)[O-])s2)c1,4.84,19,–
NS(=O)(=O)c1cc(C(=O)N/N=C/c2ccc([N+](=O)[O-])o2)ccc1Cl,38.5,88.5,–
CN(C)c1ccc(C(=O)N/N=C/c2ccc([N+](=O)[O-])s2)cc1,–,–,inactive
O=C(N/N=C/c1ccc([N+](=O)[O-])s1)c1ccc(Cl)cc1,1.26,4.84,–
O=C(N/N=C/c1ccc([N+](=O)[O-])o1)c1ccc(F)c(Cl)c1,6.42,19.2,–
O=C(N/N=C/c1ccc([N+](=O)[O-])o1)c1ccccc1,11.2,29.7,–
NS(=O)(=O)c1cc(C(=O)N/N=C/c2ccc([N+](=O)[O-])s2)ccc1Cl,8.06,17.2,–
N=C(N)c1ccc(OCCCCCOc2ccc(C(=N)N)cc2)cc1 [PENTAMIDINE],1.06,–,–

Structure (SMILES),IC50 [µM],IC90 [µM],Activity
Nc1ccc(C(=O)N/N=C/c2ccc([N+](=O)[O-])o2)cc1,2.66,14.6,–
O=C(N/N=C/c1ccc([N+](=O)[O-])s1)c1cccc([N+](=O)[O-])c1,2.78,14.3,–
Nc1ccc(C(=O)N/N=C/c2ccc([N+](=O)[O-])s2)cc1,2.24,> 34.5,–
O=C(N/N=C/c1ccc([N+](=O)[O-])o1)c1cccc(Cl)c1,7.83,24.2,–
COc1cc(C(=O)N/N=C/c2ccc([N+](=O)[O-])o2)ccc1C,8.9,52.8,–
O=C(N/N=C/c1ccc([N+](=O)[O-])o1)c1ccc(Cl)c([N+](=O)[O-])c1,–,–,inactive
Nc1cc(C(=O)N/N=C/c2ccc([N+](=O)[O-])o2)ccc1O,27,97.5,–
O=C(N/N=C/c1ccc([N+](=O)[O-])s1)c1ccc([N+](=O)[O-])cc1,2.81,5.31,–
COc1cccc(C(=O)N/N=C/c2ccc([N+](=O)[O-])s2)c1,8.52,32.8,–
O=C(N/N=C/c1ccc([N+](=O)[O-])s1)c1cccc(C(F)(F)F)c1,3.79,6.41,–
O=C(N/N=C/c1ccc([N+](=O)[O-])s1)c1ccc(Cl)c(Cl)c1,0.41,0.87,–
Cc1ccc(C(=O)N/N=C/c2ccc([N+](=O)[O-])o2)cc1,11,28.6,–
O=C(N/N=C/c1ccc([N+](=O)[O-])o1)c1ccc(O)cc1 [NIFUROXAZIDE],2.4,17.8,–
COc1cc(C(=O)N/N=C/c2ccc([N+](=O)[O-])s2)ccc1C,2.19,4.39,–
O=C(N/N=C/c1ccc([N+](=O)[O-])o1)c1cccc(O)c1,10.2,28,–
O=C(N/N=C/c1ccc([N+](=O)[O-])s1)c1ccc([N+](=O)[O-])c(O)c1,5.45,18.4,–
COc1ccc(C(=O)N/N=C/c2ccc([N+](=O)[O-])s2)cc1N,4.69,18.3,–
O=C(N/N=C/c1ccc([N+](=O)[O-])s1)c1ccc(F)c(Cl)c1,1.92,4.67,–
O=C(N/N=C/c1ccc([N+](=O)[O-])o1)c1ccc(C(F)(F)F)cc1,8.86,24.4,–
Cc1ccc(C(=O)N/N=C/c2ccc([N+](=O)[O-])s2)cc1,4.49,7.95,–
Cc1cccc(C(=O)N/N=C/c2ccc([N+](=O)[O-])o2)c1,19.8,> 36.6,–
CN(C)c1cccc(C(=O)N/N=C/c2ccc([N+](=O)[O-])o2)c1,7.94,24.2,–
O=C(N/N=C/c1ccc([N+](=O)[O-])o1)c1ccc(F)c(F)c1,9.49,25.5,–
O=C(N/N=C/c1ccc([N+](=O)[O-])s1)c1ccc(F)c(F)c1,2.15,4.92,–
CN(C)c1cccc(C(=O)N/N=C/c2ccc([N+](=O)[O-])s2)c1,–,–,inactive
O=C(N/N=C/c1ccc([N+](=O)[O-])s1)c1ccccc1,6.54,25.4,–
O=C(N/N=C/c1ccc([N+](=O)[O-])o1)c1ccc([N+](=O)[O-])cc1,6.57,22.4,–
